Laboratory results from paper PMC2741613 (Journal of the American Chemical Society, 2009).

Legend:
He-PTP = molecular target: T1, He-PTP (Homo sapiens, UniProt P35236); assay: PTP activity assay with pNPP, He-PTP; type: biochemical
T1 sequence (P35236 1-360): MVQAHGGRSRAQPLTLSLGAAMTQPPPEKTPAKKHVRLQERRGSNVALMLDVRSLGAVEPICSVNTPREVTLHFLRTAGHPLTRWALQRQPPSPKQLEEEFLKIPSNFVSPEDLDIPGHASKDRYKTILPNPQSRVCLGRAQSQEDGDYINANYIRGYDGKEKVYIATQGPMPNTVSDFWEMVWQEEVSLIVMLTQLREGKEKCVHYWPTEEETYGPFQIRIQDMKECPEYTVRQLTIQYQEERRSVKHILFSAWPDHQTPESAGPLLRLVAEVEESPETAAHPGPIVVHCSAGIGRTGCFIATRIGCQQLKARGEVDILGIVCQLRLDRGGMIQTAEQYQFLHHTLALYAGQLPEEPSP
Summary of the method: (§1)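 Reactions started by adding enzyme to mixtures with various pNPP and test-compound concentrations. Rates were fitted with an enzyme-kinetics model for Ki.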

Cdc14A = molecular target: T2, Cdc14A (Homo sapiens, UniProt Q9UNH5); assay: PTP activity assay with pNPP, Cdc14A; type: biochemical
T2 sequence (Q9UNH5 1-594): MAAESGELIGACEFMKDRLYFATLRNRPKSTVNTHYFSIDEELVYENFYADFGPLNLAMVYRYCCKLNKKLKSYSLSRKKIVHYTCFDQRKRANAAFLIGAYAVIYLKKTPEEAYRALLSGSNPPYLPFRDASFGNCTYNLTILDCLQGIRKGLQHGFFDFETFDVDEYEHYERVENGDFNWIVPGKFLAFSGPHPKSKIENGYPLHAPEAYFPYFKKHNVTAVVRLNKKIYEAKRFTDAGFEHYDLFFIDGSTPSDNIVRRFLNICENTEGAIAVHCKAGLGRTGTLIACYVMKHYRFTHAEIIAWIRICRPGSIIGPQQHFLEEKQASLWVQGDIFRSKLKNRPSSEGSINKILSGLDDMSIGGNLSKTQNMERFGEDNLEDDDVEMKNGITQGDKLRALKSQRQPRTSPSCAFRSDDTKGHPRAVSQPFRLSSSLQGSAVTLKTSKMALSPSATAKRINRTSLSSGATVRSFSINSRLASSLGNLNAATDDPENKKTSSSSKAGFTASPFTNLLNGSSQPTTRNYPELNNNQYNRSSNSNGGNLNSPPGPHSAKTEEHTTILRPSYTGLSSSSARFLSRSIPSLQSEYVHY
Summary of the method: as §1

SHP2 = molecular target: T3, SHP2 (Homo sapiens, UniProt Q06124); assay: PTP activity assay with pNPP, SHP2; type: biochemical
T3 sequence (Q06124 1-593): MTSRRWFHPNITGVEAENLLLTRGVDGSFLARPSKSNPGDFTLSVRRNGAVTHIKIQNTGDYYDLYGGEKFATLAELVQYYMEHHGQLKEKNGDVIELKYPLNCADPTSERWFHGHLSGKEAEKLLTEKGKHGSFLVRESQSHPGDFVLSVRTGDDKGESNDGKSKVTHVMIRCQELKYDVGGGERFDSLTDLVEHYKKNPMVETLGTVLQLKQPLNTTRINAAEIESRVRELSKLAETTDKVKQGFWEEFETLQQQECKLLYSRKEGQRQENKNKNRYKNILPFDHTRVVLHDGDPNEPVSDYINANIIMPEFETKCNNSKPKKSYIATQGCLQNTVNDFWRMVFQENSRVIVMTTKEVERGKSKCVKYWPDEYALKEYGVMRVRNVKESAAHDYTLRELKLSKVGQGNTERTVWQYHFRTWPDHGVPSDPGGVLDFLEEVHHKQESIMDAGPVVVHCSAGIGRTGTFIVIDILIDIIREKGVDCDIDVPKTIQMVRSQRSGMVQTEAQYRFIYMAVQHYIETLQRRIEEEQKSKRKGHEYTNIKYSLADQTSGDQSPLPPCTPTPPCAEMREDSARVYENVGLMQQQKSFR
Summary of the method: as §1

[1] = tested on: tyrosine phosphorylation of EGFR in PTP1B−/− mouse embryo fibroblast cells; assay: EGF-stimulated EGFR phosphorylation in cells; type: cell-based; details: 2 hr, then EGF 2 ng/ml 10 min, relative to DMSO
Summary of the method: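 PTP1B−/− mouse embryo fibroblasts were given test compound for 2 hr, then EGF 2 ng/mL for 10 min. Lysis in HEPES pH 7.4 buffer with pervanadate, fluoride and protease inhibitors, cleared at 15,000 rpm for 10 min, protein by BCA. EGFR immunoprecipitated from 1 mg lysate (4 °C, 2 h; protein A/G 2 h). SDS-PAGE, anti-pTyr immunoblot, ECL detection.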

[2] = tested on: pSrc527 in PTP1B−/− mouse embryo fibroblast cells; assay: Src phosphorylation at Tyr527 in cells; type: cell-based; details: treated for two hours, various concentrations
Summary of the method: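 PTP1B−/− mouse embryo fibroblasts at 80% confluence were exposed to test compound for two hours, then lysed and cleared at 15,000 rpm for 10 min. 30 μg total protein run on SDS-PAGE and blotted to PVDF. Probed with anti-pSrc416, anti-pSrc527 and anti-Src antibodies, HRP-conjugated secondaries.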

PTP-Meg2 = molecular target: T4, PTP-Meg2 (Homo sapiens, UniProt P43378); assay: PTP activity assay with pNPP, PTP-Meg2; type: biochemical
T4 sequence (P43378 1-593): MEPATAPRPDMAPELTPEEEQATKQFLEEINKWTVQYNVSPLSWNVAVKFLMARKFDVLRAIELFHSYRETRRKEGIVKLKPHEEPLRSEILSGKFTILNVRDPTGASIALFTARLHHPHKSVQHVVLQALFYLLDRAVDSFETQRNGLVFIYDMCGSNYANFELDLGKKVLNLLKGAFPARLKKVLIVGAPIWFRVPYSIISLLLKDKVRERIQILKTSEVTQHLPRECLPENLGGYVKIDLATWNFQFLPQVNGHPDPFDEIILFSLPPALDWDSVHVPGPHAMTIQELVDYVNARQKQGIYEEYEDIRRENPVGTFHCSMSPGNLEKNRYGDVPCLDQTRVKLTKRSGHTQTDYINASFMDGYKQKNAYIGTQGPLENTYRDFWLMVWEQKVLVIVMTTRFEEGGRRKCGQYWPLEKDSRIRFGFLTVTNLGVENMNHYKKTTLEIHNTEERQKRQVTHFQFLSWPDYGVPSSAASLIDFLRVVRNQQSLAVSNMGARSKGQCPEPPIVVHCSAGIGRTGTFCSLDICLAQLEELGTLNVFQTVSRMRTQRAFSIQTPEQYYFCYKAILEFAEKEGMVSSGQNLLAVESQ
Summary of the method: as §1

LMWPTP = molecular target: T5, LMWPTP (Homo sapiens, UniProt P24666); assay: PTP activity assay with pNPP, LMWPTP; type: biochemical
T5 sequence (P24666 1-158): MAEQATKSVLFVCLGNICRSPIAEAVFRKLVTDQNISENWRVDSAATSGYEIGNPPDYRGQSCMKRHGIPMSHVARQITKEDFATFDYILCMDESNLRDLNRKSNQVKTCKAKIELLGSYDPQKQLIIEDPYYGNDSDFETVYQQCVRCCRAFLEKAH
Summary of the method: as §1

FAP1 = FAP1 (Homo sapiens, UniProt Q12923); assay: PTP activity assay with pNPP, FAP1; type: biochemical
Summary of the method: as §1

Chain of FAP1 (Q12923 whole entry, species assumed): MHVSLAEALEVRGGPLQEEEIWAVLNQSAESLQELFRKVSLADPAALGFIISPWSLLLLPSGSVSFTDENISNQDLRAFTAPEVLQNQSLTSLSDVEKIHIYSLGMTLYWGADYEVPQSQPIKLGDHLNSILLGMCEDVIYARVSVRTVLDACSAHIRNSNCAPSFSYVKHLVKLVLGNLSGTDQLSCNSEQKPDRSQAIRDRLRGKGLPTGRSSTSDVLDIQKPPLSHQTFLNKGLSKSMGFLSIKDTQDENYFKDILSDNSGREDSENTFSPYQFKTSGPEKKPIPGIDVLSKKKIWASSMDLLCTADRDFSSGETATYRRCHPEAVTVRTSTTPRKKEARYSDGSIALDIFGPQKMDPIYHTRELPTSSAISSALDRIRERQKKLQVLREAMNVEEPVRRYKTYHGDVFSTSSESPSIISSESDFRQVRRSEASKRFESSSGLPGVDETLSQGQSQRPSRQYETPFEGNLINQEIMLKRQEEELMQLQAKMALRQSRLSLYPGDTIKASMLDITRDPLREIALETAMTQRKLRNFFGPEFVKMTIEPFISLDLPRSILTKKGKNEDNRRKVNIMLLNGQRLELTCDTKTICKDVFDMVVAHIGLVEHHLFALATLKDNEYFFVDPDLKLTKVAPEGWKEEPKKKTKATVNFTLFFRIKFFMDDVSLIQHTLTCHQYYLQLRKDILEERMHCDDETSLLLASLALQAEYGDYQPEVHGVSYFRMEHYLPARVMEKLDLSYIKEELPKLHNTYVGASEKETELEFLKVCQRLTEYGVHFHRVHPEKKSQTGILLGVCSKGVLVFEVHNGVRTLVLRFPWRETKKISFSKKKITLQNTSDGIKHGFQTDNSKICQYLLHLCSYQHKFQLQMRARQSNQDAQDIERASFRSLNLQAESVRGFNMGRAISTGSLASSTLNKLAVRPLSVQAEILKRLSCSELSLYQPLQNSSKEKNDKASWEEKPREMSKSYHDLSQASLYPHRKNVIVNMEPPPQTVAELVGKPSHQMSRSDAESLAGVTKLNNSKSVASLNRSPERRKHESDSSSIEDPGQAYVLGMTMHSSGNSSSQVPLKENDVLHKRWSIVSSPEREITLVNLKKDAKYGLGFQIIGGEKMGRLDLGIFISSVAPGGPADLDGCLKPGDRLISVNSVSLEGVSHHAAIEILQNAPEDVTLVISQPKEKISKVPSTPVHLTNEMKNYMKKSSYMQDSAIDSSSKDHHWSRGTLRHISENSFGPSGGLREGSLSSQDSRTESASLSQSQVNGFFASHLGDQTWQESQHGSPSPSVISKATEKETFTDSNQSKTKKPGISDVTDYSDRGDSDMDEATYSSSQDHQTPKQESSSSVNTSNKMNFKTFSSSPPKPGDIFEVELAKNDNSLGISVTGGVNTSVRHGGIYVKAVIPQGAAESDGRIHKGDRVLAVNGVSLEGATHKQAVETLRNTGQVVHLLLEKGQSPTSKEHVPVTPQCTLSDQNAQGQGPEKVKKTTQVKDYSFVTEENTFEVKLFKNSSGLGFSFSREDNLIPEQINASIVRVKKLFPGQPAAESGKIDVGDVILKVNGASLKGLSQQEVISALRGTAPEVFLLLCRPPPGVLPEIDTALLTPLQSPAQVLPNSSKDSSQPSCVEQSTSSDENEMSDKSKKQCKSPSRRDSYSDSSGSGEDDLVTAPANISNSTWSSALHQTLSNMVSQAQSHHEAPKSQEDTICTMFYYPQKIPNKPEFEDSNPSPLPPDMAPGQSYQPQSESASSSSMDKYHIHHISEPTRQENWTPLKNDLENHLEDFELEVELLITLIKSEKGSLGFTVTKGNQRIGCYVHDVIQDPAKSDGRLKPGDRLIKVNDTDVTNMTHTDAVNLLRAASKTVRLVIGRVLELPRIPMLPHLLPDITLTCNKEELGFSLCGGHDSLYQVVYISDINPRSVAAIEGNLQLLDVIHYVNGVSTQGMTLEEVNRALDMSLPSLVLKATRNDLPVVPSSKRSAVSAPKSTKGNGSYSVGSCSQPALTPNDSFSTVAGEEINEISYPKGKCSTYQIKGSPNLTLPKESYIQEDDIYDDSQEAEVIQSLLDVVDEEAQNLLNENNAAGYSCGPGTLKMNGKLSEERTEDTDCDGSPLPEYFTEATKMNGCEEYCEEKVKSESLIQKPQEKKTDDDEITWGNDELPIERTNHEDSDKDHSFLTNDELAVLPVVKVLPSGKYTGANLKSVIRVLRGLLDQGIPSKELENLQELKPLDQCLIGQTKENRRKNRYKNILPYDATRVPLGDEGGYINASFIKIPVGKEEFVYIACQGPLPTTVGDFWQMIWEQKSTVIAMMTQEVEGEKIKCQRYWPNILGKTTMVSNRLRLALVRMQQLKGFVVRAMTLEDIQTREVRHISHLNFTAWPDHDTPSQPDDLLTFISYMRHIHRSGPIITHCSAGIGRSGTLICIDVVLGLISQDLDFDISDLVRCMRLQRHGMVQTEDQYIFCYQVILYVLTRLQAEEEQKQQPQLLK

CCc1ccc(C(=O)NCCCC[C@H](NC(=O)[C@H](Cc2ccc(C(F)(F)P(=O)(O)O)cc2)NC(=O)[C@H](Cc2ccccc2)NC(=O)CO[C@H]2C[C@@H](C)CC[C@@H]2C(C)C)C(N)=O)cc1 [Compound 8]
Ki (He-PTP): > 1 µM
Ki (Cdc14A): > 1 µM
Ki (SHP2): > 1 µM
increase in EGFR phosphorylation ([1]; 5 nM): ~2 fold
increase in EGFR phosphorylation ([1]; 50 nM): 5.0 fold
effect on pSrc527 phosphorylation [2]: no significant change
Ki (PTP-Meg2): > 1 µM
Ki (LMWPTP): > 1 µM
Ki (FAP1): > 1 µM
